# Reference: ChEMBL document CHEMBL1124668, “Solid-phase synthesis of 16 potent (selective and nonselective) in vivo antagonists of oxytocin” (J Med Chem, 1989)
# Starred links: 1 amine or outer side, 2 acyl side, 3 side chain; linkers in the order of their positions; H or OH if unused. Positions of bridges follow the written chain, without caps; N, C: chain ends. Non-standard residues stand in square brackets, D forms with d. Residues, ends and D or L forms follow the SMILES beside them. X1 = O=C(CC1(S[*:2])CCCCC1)[*:1]; Orn = NCCC[C@H](N)C(=O)O
# Experiments:
# Rattus norvegicus [1] = experiment: (§1) Antivasopressor activity in vivo in phenoxybenzamine pre-treated rats.; assay type: functional
# Summary of the method: (§2)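 Rats pretreated with phenoxybenzamine, under urethane anesthesia; antagonist given iv; agonist USP Posterior Pituitary Reference Standard; read-out is pressor response. Effective dose (nmol/kg) is the dose that cuts the response to 2X units of agonist to that of 1X unit, interpolated semilogarithmically from bracketing doses. pA2 assumes a 67 mL/kg distribution volume. SEM is given where there are ≥4 independent estimates.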
# Rattus norvegicus [2] = experiment: In vivo inhibition of estrogen induced changes in interuterine pressure in rats.; assay type: functional
# Summary of the method: (§3)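 Rats pretreated with estrogen, under urethane anesthesia; antagonist given iv; read-out is change in integrated intrauterine pressure; agonist synthetic oxytocin. Effective dose (nmol/kg) is the dose that cuts the response to 2X units of agonist to the response to 1X unit, interpolated on a semilog scale from doses above and below it. pA2 is derived assuming a 67 mL/kg distribution volume.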
# Rattus norvegicus [3] = experiment: Antidiuretic activity in rats as intravenous dose required for reduction of 2x agonist response to equal 1x effect in estrogen pretreated rats; assay type: functional, Urine
# Rattus norvegicus [4] = experiment: Antidiuretic activity in rats as intravenous dose required for reduction of 2x agonist response to equal 1x effect in estrogen pretreated rats; Weak partial agonist/antagonist; assay type: functional; conditions: Urine
# Rattus norvegicus [5] = experiment: In vivo antidiuretic activity as intravenous antagonist dose in estrogen pretreated rats; Weak partial agonist/antagonist; assay type: functional, organism-based; conditions: Urine
# Rattus norvegicus [6] = organism: Rattus norvegicus; experiment: Antioxytoxic activity in vitro in isolated uteri from estrogen pretreated rats suspended in Mg supplemented Dyke-Hastings solution.; assay type: functional; conditions: read-out: pA2 (converted)
# Summary of the method: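 Isolated rat uterus in bath medium with Mg2+; agonist USP Posterior Pituitary Reference Standard. pA2 is the −log of the effective molar antagonist concentration that reduces the response to a dose of agonist to the response to half that dose. It is interpolated semilogarithmically from concentrations above and below it. SEM is given where there are ≥4 independent estimates.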
# Rattus norvegicus [7] = organism: Rattus norvegicus; experiment: Antioxytoxic activity in vitro in isolated uteri from estrogen pretreated rats suspended in Mg-free Dyke-Hastings solution.; conditions: read-out: pA2 (converted)
# Rattus norvegicus [8] = experiment: as §1; assay type: functional, organism-based; conditions: read-out: pA2 (converted); summary of the method: as §2
# Rattus norvegicus [9] = experiment: Antioxytocic potencies (change in interuterine pressure) in vivo in estrogen pre-treated rats.; assay type: functional, organism-based; conditions: read-out: pA2 (converted); summary of the method: as §3
# Rattus norvegicus [10] = experiment: Antiantidiuretic activity in vivo in hydrated rats under ethanol anaesthesia.; assay type: functional, organism-based; conditions: Urine, read-out: pA2 (converted)
# Summary of the method: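 Hydrated rats under ethanol anaesthesia; antagonist given iv against the USP Posterior Pituitary Reference Standard as agonist. Effective dose (nmol/kg) is the dose that cuts the response to 2x units of agonist to equal the response to 1x unit. It is estimated by interpolation on a semilog scale between doses above and below it. pA2 assumes a volume of distribution of 67 mL/kg. Where SEM is given, n ≥4 estimates.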
# Rattus norvegicus [11] = experiment: Antidiuretic activity in rats as intravenous dose required for reduction of 2x agonist response to equal 1x effect in hydrated rats under ethanol anesthesia; Weak partial agonist/antagonist
# Rattus norvegicus [12] = organism: Rattus norvegicus; experiment: Antidiuretic activity in rats; assay type: functional, Urine
# Rattus norvegicus [13] = organism: Rattus norvegicus; experiment: Antidiuretic activity in rat; assay type: functional, Urine
SMILES,ED (Rattus norvegicus [1]) [nM/kg],ED (Rattus norvegicus [2]) [nM/kg],ED (Rattus norvegicus [3]) [nM/kg],further results
CC[C@H](C)[C@@H]1NC(=O)[C@@H](Cc2ccccc2)NC(=O)CC2(CCCCC2)SSC[C@@H](C(=O)N2CCC[C@H]2C(=O)N[C@@H](CCCN=C(N)N)C(=O)NCC(N)=O)NC(=O)[C@H](CC(N)=O)NC(=O)[C@H](C(C)C)NC1=O,17,2.5,45,–
CC[C@H](C)[C@@H]1NC(=O)[C@@H](Cc2ccc(OC)cc2)NC(=O)CC2(CCCCC2)SSC[C@@H](C(=O)N2CCC[C@H]2C(=O)N[C@@H](CCCN=C(N)N)C(=O)NCC(N)=O)NC(=O)[C@H](CC(N)=O)NC(=O)[C@H](C(C)C)NC1=O,1.1,2.4,9.4,–
CCOc1ccc(C[C@H]2NC(=O)CC3(CCCCC3)SSC[C@@H](C(=O)N3CCC[C@H]3C(=O)N[C@@H](CCCNC(N)=O)C(=O)NCC(N)=O)NC(=O)[C@H](CC(N)=O)NC(=O)[C@H](C(C)C)NC(=O)[C@H](Cc3ccccc3)NC2=O)cc1,0.81,1.8,23,–
COc1ccc(C[C@H]2NC(=O)CC3(CCCCC3)SSC[C@@H](C(=O)N3CCC[C@H]3C(=O)N[C@@H](CCCN=C(N)N)C(=O)NCC(N)=O)NC(=O)[C@H](CC(N)=O)NC(=O)[C@H](CCC(N)=O)NC(=O)[C@H](Cc3ccccc3)NC2=O)cc1,0.36,1.3,7.3,–
COc1ccc(C[C@H]2NC(=O)CC3(CCCCC3)SSC[C@@H](C(=O)N3CCC[C@H]3C(=O)N[C@@H](CCCN=C(N)N)C(=O)NCC(N)=O)NC(=O)[C@H](CC(N)=O)NC(=O)[C@H](C(C)C)NC(=O)[C@H](Cc3ccccc3)NC2=O)cc1,0.23,1.9,1.2,–
COc1ccc(C[C@H]2NC(=O)CC3(CCCCC3)SSC[C@@H](C(=O)N3CC=C[C@H]3C(=O)N[C@@H](CCCN=C(N)N)C(=O)NCC(N)=O)NC(=O)[C@H](CC(N)=O)NC(=O)[C@H](C(C)C)NC(=O)[C@H](Cc3ccccc3)NC2=O)cc1,0.55,1.17,1.7,–
COc1ccc(C[C@@H]2NC(=O)CC3(CCCCC3)SSC[C@@H](C(=O)N3CCC[C@H]3C(=O)N[C@@H](CCCN=C(N)N)C(=O)NCC(N)=O)NC(=O)[C@H](CC(N)=O)NC(=O)[C@H](C(C)C)NC(=O)[C@H](Cc3ccccc3)NC2=O)cc1,0.29,8,3.1,–
CC[C@H](C)[C@H]1NC(=O)[C@@H](Cc2ccc(OC)cc2)NC(=O)CC2(CCCCC2)SSC[C@H](C(=O)N2CCC[C@H]2C(=O)N[C@@H](CCCN)C(=O)N[C@H](C)C(N)=O)NC(=O)[C@@H](CC(N)=O)NC(=O)[C@H]([C@H](C)O)NC1=O,–,–,–,ED (Rattus norvegicus [4]): Partial agonist
CC[C@H](C)[C@H]1NC(=O)[C@@H](Cc2ccc(OC)cc2)NC(=O)CC2(CCCCC2)SSC[C@H](C(=O)N2CCC[C@H]2C(=O)N[C@@H](CCCN)C(=O)N[C@H](CCCN=C(N)N)C(N)=O)NC(=O)[C@@H](CC(N)=O)NC(=O)[C@H]([C@H](C)O)NC1=O,–,–,–,Activity (Rattus norvegicus [5]): Partial agonist
CC[C@H](C)[C@@H]1NC(=O)[C@H](Cc2ccc(OC)cc2)NC(=O)CC2(CCCCC2)SSC[C@@H](C(=O)N2CCC[C@H]2C(=O)N[C@@H](CCCN)C(=O)NCC(N)=O)NC(=O)[C@H](CC(N)=O)NC(=O)[C@H](CCC(N)=O)NC1=O (Y(Me)IQNCP[Orn]G-NH2; linker N-5 via X1),0.8,4.2,0.01,–
CC[C@H](C)[C@@H]1NC(=O)[C@H](Cc2ccc(OC)cc2)NC(=O)CC2(CCCCC2)SSC[C@@H](C(=O)N2CCC[C@H]2C(=O)N[C@@H](CCCN)C(N)=O)NC(=O)[C@H](CC(N)=O)NC(=O)[C@H]([C@@H](C)O)NC1=O (Y(Me)ITNCP[Orn]-NH2; linker N-5 via X1) [listing 1 of 2 here],–,–,–,Kb (Rattus norvegicus [6]): 2.75 nM; Kb (Rattus norvegicus [7]): 6.76 nM; Kb (Rattus norvegicus [8]): 105 nM; Kb (Rattus norvegicus [9]): 24.5 nM; Kb (Rattus norvegicus [10]): ~1580 nM
CC[C@H](C)[C@@H]1NC(=O)[C@H](Cc2ccc(OC)cc2)NC(=O)CC2(CCCCC2)SSC[C@@H](C(=O)N2CCC[C@H]2C(=O)N[C@@H](CCCN)C(N)=O)NC(=O)[C@H](CC(N)=O)NC(=O)[C@H]([C@@H](C)O)NC1=O (Y(Me)ITNCP[Orn]-NH2; linker N-5 via X1) [listing 2 of 2 here],7.3,1.7,–,ED (Rattus norvegicus [11]): ~100 nM/kg
CC[C@H](C)[C@@H]1NC(=O)[C@H](Cc2ccc(OC)cc2)NC(=O)CC2(CCCCC2)SSC[C@@H](C(=O)N2CCC[C@H]2C(=O)N[C@@H](CCCN)C(=O)O)NC(=O)[C@H](CC(N)=O)NC(=O)[C@H]([C@@H](C)O)NC1=O (Y(Me)ITNCP[Orn]-OH; linker N-5 via X1) [listing 1 of 2 here],–,–,–,Kb (Rattus norvegicus [6]): 5.75 nM; Kb (Rattus norvegicus [7]): 12.9 nM; Kb (Rattus norvegicus [8]): 331 nM; Kb (Rattus norvegicus [9]): 20.4 nM; Kb (Rattus norvegicus [10]): ~5010 nM
CC[C@H](C)[C@@H]1NC(=O)[C@H](Cc2ccc(OC)cc2)NC(=O)CC2(CCCCC2)SSC[C@@H](C(=O)N2CCC[C@H]2C(=O)N[C@@H](CCCN)C(=O)O)NC(=O)[C@H](CC(N)=O)NC(=O)[C@H]([C@@H](C)O)NC1=O (Y(Me)ITNCP[Orn]-OH; linker N-5 via X1) [listing 2 of 2 here],23,1.3,–,ED (Rattus norvegicus [11]): ~300 nM/kg
CC[C@H](C)[C@@H]1NC(=O)[C@H](Cc2ccc(OC)cc2)NC(=O)CC2(CCCCC2)SSC[C@@H](C(=O)N2CCC[C@H]2C(=O)N[C@@H](CCCN)C(=O)NCC(N)=O)NC(=O)[C@H](CC(N)=O)NC(=O)[C@H]([C@@H](C)O)NC1=O (Y(Me)ITNCP[Orn]G-NH2; linker N-5 via X1),–,–,–,Kb (Rattus norvegicus [6]): 3.89 nM; Kb (Rattus norvegicus [7]): 9.55 nM; Kb (Rattus norvegicus [8]): 141 nM; Kb (Rattus norvegicus [9]): 28.2 nM; Kb (Rattus norvegicus [10]): ~5010 nM
CCOc1ccc(C[C@H]2NC(=O)CC3(CCCCC3)SSC[C@@H](C(=O)N3CCC[C@H]3C(=O)N[C@@H](CCCCN)C(=O)NCC(N)=O)NC(=O)[C@H](CC(N)=O)NC(=O)[C@H](C(C)C)NC(=O)[C@H](Cc3ccccc3)NC2=O)cc1 ([dY](Et)FVNCPKG-NH2; linker N-5 via X1) [listing 1 of 2 here],–,–,–,Kb (Rattus norvegicus [6]): 10.5 nM; Kb (Rattus norvegicus [7]): 13.5 nM; Kb (Rattus norvegicus [8]): 6.92 nM; Kb (Rattus norvegicus [9]): 26.9 nM; Kb (Rattus norvegicus [10]): 19.1 nM
CCOc1ccc(C[C@H]2NC(=O)CC3(CCCCC3)SSC[C@@H](C(=O)N3CCC[C@H]3C(=O)N[C@@H](CCCCN)C(=O)NCC(N)=O)NC(=O)[C@H](CC(N)=O)NC(=O)[C@H](C(C)C)NC(=O)[C@H](Cc3ccccc3)NC2=O)cc1 ([dY](Et)FVNCPKG-NH2; linker N-5 via X1) [listing 2 of 2 here],0.48,1.9,1.5,–
CCOc1ccc(C[C@H]2NC(=O)CC3(CCCCC3)SSC[C@@H](C(=O)N3CCC[C@H]3C(=O)N[C@@H](CCCN=C(N)N)C(=O)NCC(N)=O)NC(=O)[C@H](CC(N)=O)NC(=O)[C@H](C(C)C)NC(=O)[C@H](Cc3ccccc3)NC2=O)cc1 ([dY](Et)FVNCPRG-NH2; linker N-5 via X1),0.45,2.6,1.1,–
CC[C@H](C)[C@@H]1NC(=O)C(Cc2ccc(OC)cc2)NC(=O)CC2(CCCCC2)SSC[C@@H](C(=O)N2CCC[C@H]2C(=O)N[C@@H](CCCN=C(N)N)C(=O)NCC(N)=O)NC(=O)[C@H](CC(N)=O)NC(=O)[C@H](CCC(N)=O)NC1=O (stereo in doubt),0.64,1.1,–,Activity (Rattus norvegicus [12]): ~0.03 mg
CC[C@H](C)[C@@H]1NC(=O)C(Cc2ccc(OC)cc2)NC(=O)CC(C)(C)SSC[C@@H](C(=O)N2CCC[C@H]2C(=O)N[C@@H](CCCN=C(N)N)C(=O)NCC(N)=O)NC(=O)[C@H](CC(N)=O)NC(=O)[C@H](C(C)C)NC1=O (stereo in doubt),0.23,1.9,–,Activity (Rattus norvegicus [13]): 1.6 mg
CC[C@H](C)[C@@H]1NC(=O)C(Cc2ccc(OC)cc2)NC(=O)CC(C)(C)SSC[C@@H](C(=O)N2CCC[C@H]2C(=O)N[C@@H](CCCN=C(N)N)C(=O)NCC(N)=O)NC(=O)[C@H](CC(N)=O)NC(=O)[C@H](CCC(N)=O)NC1=O (stereo in doubt),0.25,2.2,–,Activity (Rattus norvegicus [13]): ~1.6 mg
CC[C@H](C)[C@@H]1NC(=O)C(Cc2ccc(OC)cc2)NC(=O)CC2(CCCCC2)SSC[C@@H](C(=O)N2CCC[C@H]2C(=O)N[C@@H](CCCCN)C(=O)NCC(N)=O)NC(=O)[C@H](CC(N)=O)NC(=O)[C@H](CCC(N)=O)NC1=O (stereo in doubt),1.5,4.6,–,Activity (Rattus norvegicus [13]): ~0.003 mg
